Hits are enriched below; roughly 3.7% of the tested compounds scored in any of these assays.
Kir21 block: inhibitors of mouse Kir2.1 inward-rectifier potassium channel. Inward rectifier potassium channel 2 (Mus musculus), P35561. HEK293-Kir2.1, FluxOR thallium flux fluorescence; stronger effect = lower value. B-score at 10 µM. 310,000 compounds, 0.85% hits. AID 1672, 2009;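 active = fluorescence ratio B-score at or below minus 3 SD of library scores, with starting-brightness B-score within 2 SD, cut at about -4.2 in these data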;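 note: channel flux triggered by added potassium and thallium sulfate stimulus; B-score of peak minus minimum fluorescence over baseline after thallium stimulus; more negative B-score means stronger Kir2.1 block with less thallium influx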
KCNQ1 act: potentiators or activators of KCNQ1 channel, primary screen, cell-based, thallium flux, high-throughput; Potassium voltage-gated channel subfamily KQT member 1 (Homo sapiens), P51787; CHO-K1 KCNQ1, thallium flux FluxOR fluorescence; stronger effect = higher value; B-score at 10 µM; 310,000 compounds, 0.35% hits;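 active = fluorescence ratio B-score, a plate-corrected score, at least three library SD, with initial intensity B-score within 5 SD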
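Medium – assay buffer, equal DMSO in all wells · Material – CHO-K1 cell line with stable KCNQ1 potassium channel expression · Signal – kinetic FluxOR thallium fluorescence, 10-s 1-Hz baseline, 110-s post-stimulus read · Compound – single concentration per compound, DMSO matched to controls · Schedule – 37 °C overnight plating, 90-min dark dye load, 20-min compound pretreatment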
KCNQ1 inh: inhibitors of human KCNQ1 channel, primary screen, cell-based, thallium flux, high-throughput; AID 2642, 2010; CHO-K1 KCNQ1, FluxOR thallium flux fluorescence; stronger effect = higher value; Potassium voltage-gated channel subfamily KQT member 1 (Homo sapiens), P51787; B-score at 10 µM; 310,000 compounds, 1.3% hits;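 active = compounds whose thallium flux B-score, printed positive for inhibition, exceeds three library SD while starting fluorescence stays within three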;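 note: channel opened by potassium depolarization with thallium stimulus after 20 min compound exposure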
hERG rescue: hERG rescue from dofetilide block, primary screen, cell-based, CHO-hERG, FluxOR thallium flux, dofetilide IC70 | activation (rescue from dofetilide block), less the hit threshold, % at 10 µM | Voltage-gated inwardly rectifying potassium channel KCNH2 (Homo sapiens), Q12809 | AID 1511, 2009 | 310,000 compounds, 0.51% hits | dofetilide IC70 present;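 active = activation above the mean of controls blocked by dofetilide plus 5 SD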;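 note: thallium influx through hERG after potassium depolarization seen as dye fluorescence rise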
KCNK3 inh: human KCNK3 channel inhibitors, primary screen, CHO cells, FluxOR thallium flux, B-score. Potassium channel subfamily K member 3 (Homo sapiens), O14649. AID 602410, 2012. 340,000 compounds, 0.84% hits. FluxOR fluorescence; stronger effect = lower value. B-score at 10 µM;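 active = B-score under library mean minus 4 SD, starting fluorescence ratio at most library mean plus 5 SD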;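 note: more negative B-score means stronger inhibition of thallium flux through KCNK3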
KCNK9 inh: KCNK9 potassium channel inhibitors, primary screen, HEK293 cells, thallium flux. FluxOR thallium flux fluorescence; stronger effect = lower value. 310,000 compounds, 1.2% hits. AID 488922, 2010. B-score at 10 µM;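 active = ratio B-score over 3 SD below the library mean, with starting fluorescence within 5 SD of its mean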;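 note: negative B-score means less thallium flux so channel inhibition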
KCNQ1 block val: KCNQ1 potassium channel inhibitors, confirmation, cell-based, Tl flux, duplicate; shares compounds with KCNQ1 inh; AID 588353, 2011; KCNQ1 cell line, FluxOR thallium flux fluorescence; inhibition, % at 10 µM; 1,600 compounds, 93% hits;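 active = primary screen active, with duplicate mean exceeding buffer control mean plus 3 SD of buffer wells, cut at about 28% in these data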;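 note: 0% = buffer control ratio and 100% = XE991 inhibitor control ratio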
CHO KCNQ1 ctr: thallium flux effects in parental CHO cells, counter-screen for KCNQ1 inhibitor project, cell-based, Tl flux. parental CHO-K1, FluxOR thallium flux fluorescence ratio; stronger effect = lower value; zero means no signal rise above baseline. shares compounds with KCNQ1 inh. fluorescence ratio (Tl flux) at 10 µM. 1,600 compounds, 21% hits;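 active = mean of duplicate thallium-flux fluorescence ratios in parental host cells more than 5 SD below the buffer control mean, cut at about 0.38 in these data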;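 note: ratio is peak minus minimum fluorescence divided by baseline fluorescence; actives read low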
KCNQ1 APC inh: KCNQ1 channel inhibitors, confirmation, orthogonal assay, cell-based, automated electrophysiology. KCNQ1-CHO cells, automated patch clamp current. shares compounds with KCNQ1 inh. 490 compounds, 20% hits. calls only at 10 µM. AID 624120, 2012;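 active = KCNQ1 current drop exceeding 3 SD of negative control wells, seen in both duplicate runs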;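 note: steady state current during a 2 s step from -80 to +40 mV; negative values mean current inhibition and positive values mean potentiation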
KCNQ2 inh: KCNQ2 channel inhibition, selectivity assay for KCNQ1 inhibitor project, cell-based; shares compounds with KCNQ1 inh; inhibition, % at 10 µM; 1,600 compounds, 71% hits; KCNQ2 cells, FluxOR thallium flux fluorescence;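 active = mean percent inhibition of the KCNQ2 thallium signal more than 5 SD above the buffer-only control wells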;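 note: KCNQ2 expressed in CHO cells; 0% = buffer control wells and 100% = XE-991 inhibitor control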
KCNQ1 KCNE1 spec: KCNQ1/KCNE1 channel inhibition, selectivity assay for KCNQ1 inhibitor project, CHO-K1 cells, thallium flux, FluxOR; shares compounds with KCNQ1 inh; FluxOR thallium flux fluorescence; inhibition, % at 10 µM; 1,600 compounds, 77% hits; AID 652147, 2013;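 active = mean percent inhibition of duplicate wells above the buffer-only control mean plus 3 SD of those controls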;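 note: 0% = buffer only wells and 100% = XE-991 inhibitor control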
Target sequence (P51787 whole entry, looked up): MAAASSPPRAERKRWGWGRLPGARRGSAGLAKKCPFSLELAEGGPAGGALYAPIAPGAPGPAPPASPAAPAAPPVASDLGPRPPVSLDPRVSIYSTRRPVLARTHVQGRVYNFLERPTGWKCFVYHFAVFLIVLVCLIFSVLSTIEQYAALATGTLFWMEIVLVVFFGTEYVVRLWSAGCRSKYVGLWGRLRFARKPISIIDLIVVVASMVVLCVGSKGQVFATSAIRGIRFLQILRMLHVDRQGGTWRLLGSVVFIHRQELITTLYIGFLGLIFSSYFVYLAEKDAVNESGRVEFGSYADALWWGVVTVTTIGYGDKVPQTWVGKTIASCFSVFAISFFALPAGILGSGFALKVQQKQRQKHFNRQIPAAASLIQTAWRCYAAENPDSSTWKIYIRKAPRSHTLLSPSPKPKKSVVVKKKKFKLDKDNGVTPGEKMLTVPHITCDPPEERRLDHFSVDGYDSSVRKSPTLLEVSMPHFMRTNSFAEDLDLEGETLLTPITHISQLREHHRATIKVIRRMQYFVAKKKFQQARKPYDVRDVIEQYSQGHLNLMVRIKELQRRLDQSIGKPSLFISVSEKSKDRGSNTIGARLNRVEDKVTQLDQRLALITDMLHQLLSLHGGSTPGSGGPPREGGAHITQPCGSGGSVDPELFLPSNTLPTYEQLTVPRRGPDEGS
An asterisk follows results filed as active; i = inactive; / = no result given; + = active, no number.

SMILES	Kir21 block	KCNQ1 act	KCNQ1 inh	hERG rescue	KCNK3 inh	KCNK9 inh	KCNQ1 block val	CHO KCNQ1 ctr	KCNQ2 inh	KCNQ1 KCNE1 spec	others
CN(Cc1ccc(F)cc1)C(=O)c1cccc(S(=O)(=O)N2CCN(c3ccccc3)CC2)c1	-0.99	i	7*	-8	i	i	76*	0.46	70%*	i
CC1CCC(C(C)C)C(OC(=O)C[n+]2cccc(C(N)=O)c2)C1 (stereo unspecified)	1.9	i	i	-6	i	i	/	/	/	/
C/C(=N\N(c1ccccc1)c1ccccc1)c1ccc(N)cc1	-0.29	i	i	-15	i	i	/	/	/	/
O=C(Nc1ccc(N2CCCCC2)c(Cl)c1)c1ccc2c(c1)OCCO2	-0.56	i	9*	-7	i	i	86*	0.46	98%*	120%*
Cc1ccc(OCCCCn2cnc3ccccc32)c(C)c1	-1.1	i	9*	-11	i	i	116*	0.51	74%*	82%*	KCNQ1 APC inh=i
COc1ccc(S(=O)(=O)N(C)C)cc1NCC(=O)Nc1cccc(C#N)c1	0.8	i	i	-7	i	i	/	/	/	/
CCCSc1nc(C)cc(C)c1S(C)(=O)=O	1.3	i	i	-4	i	i	/	/	/	/
CCSc1nc(C2CC2)cc(-c2ccco2)c1C#N	0.32	i	i	-12	i	i	/	/	/	/
CN(CC(=O)Nc1ccc(OC(F)(F)F)cc1)S(=O)(=O)c1cnc[nH]1	2.1	i	i	2	i	i	/	/	/	/
O=S(=O)(NCCC1=CCCCC1)c1ccc(Br)cc1	-0.51	i	7*	-14	i	i	99*	0.45	106%*	150%*	KCNQ1 APC inh=+
N#C/C(=C\Nc1ccccc1O)c1nc2ccccc2o1	-1.3	i	i	-6	i	i	/	/	/	/
Cc1ccc(NC(=O)Nn2cnnc2)cc1	0.49	i	i	-7	i	i	/	/	/	/
Cc1ccccc1Nc1cc(C)c2c(O)cccc2n1	-7.2*	i	7*	-22	i	i	31*	0.53	71%*	i
CN(CC(O)COc1ccccc1F)C1CCCCC1 (stereo unspecified)	1.2	i	i	-2	i	i	/	/	/	/
CCOC(=O)C1CCN(S(=O)(=O)c2ccc3[nH]c4c(c3c2)CCCC4)CC1	0.34	i	6*	-10	i	i	102*	0.5	67%*	102%*	KCNQ1 APC inh=+

High-throughput results: PubChem, Johns Hopkins Ion Channel Center
